{
  "source": "paper PMC6272098",
  "about": "(Cancer Science, 2018)",
  "key": {"[1]": {"settings": "21-day oral dosage in mice ref 22; cited from earlier work"}, "COLO-320DM cells": {"tested_on": "COLO-320DM cells", "experiment": "BrdU assay", "assay_type": "cell-based, human", "settings": "48 h", "summary_of_the_method": "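Cells were grown in RPMI-1640 with 10% heat-inactivated FBS and exposed to test compound for 48 h before BrdU incorporation was measured. Tukey-Kramer comparison was against DMSO-treated cells. Experiments were repeated at least twice; representative results are shown with standard deviation.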"}, "RKO cells": {"tested_on": "RKO cells", "experiment": "BrdU assay", "assay_type": "cell-based, human", "settings": "48 h", "summary_of_the_method": "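Cells were kept in DMEM with 10% FBS, treated for 48 h, then assayed for BrdU incorporation. DNA synthesis was compared with DMSO-treated (basal) cells by Tukey-Kramer test. Experiments were repeated at least twice; representative data are shown with standard deviation.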"}, "[2]": {"tested_on": "non-phosphorylated (active) β-catenin", "experiment": "Immunofluorescence staining of active β-catenin in COLO-320DM cells", "assay_type": "cell-based, human", "settings": "1 μmol/L, 16 h, DMSO 100%", "summary_of_the_method": "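Cells were exposed to 1 μmol/L test compound for 16 h, then immunostained with anti-non-phosphorylated β-catenin antibody (D13A1, 1:500) and counterstained with DAPI. Fluorescence images were quantified, and intensity was expressed relative to DMSO-treated cells (100%).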"}, "[3]": {"tested_on": "tankyrase, Axin1/2, β-catenin", "experiment": "Western blot analysis of pharmacodynamic biomarkers in COLO-320DM cells", "assay_type": "cell-based, human", "settings": "16 h", "summary_of_the_method": "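Cells cultured in RPMI-1640 with 10% heat-inactivated FBS were treated for 16 h. Whole cell lysates were then analysed by western blot.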"}, "[4]": {"tested_on": "TCF/LEF reporter activity", "experiment": "TCF/LEF luciferase reporter assay, COLO-320DM", "assay_type": "cell-based, human", "settings": "30 h", "summary_of_the_method": "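Cells were transfected with TCF reporter vectors (including pTcf7wt-luc), then exposed to test compound for 30 h and luciferase activity was read. Comparison was by Tukey-Kramer test against pTcf7wt-luc-transfected DMSO-treated cells.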"}, "[5]": {"tested_on": "TCF/LEF reporter activity", "experiment": "TCF/LEF luciferase reporter assay, L-Wnt3A-stimulated HEK293T", "assay_type": "cell-based", "settings": "30 h", "summary_of_the_method": "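HEK293T cells were transfected with TCF luciferase reporters. Conditioned medium from L or L‐Wnt3A cells, prepared per the ATCC protocol, was added together with test compound, and luciferase was read after 30 h. Comparison was by Tukey-Kramer test against pTcf7wt-luc-transfected DMSO controls.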"}},
  "data": [
    {"smiles": "COc1ccc(C2(CNC(=O)c3ccc(NC(=O)c4ccco4)cc3)CCOCC2)cc1", "note": "[JW55]", "values": [
      {"measurement": "Body weight and small intestine histology in mice", "setting": "[1]", "result": "no body weight alterations or histological changes in the small intestine"}
    ]},
    {"smiles": "O=C(c1cc(Cc2n[nH]c(=O)c3ccccc23)ccc1F)N1CCN(C(=O)C2CC2)CC1", "note": "[olaparib]", "values": [
      {"measurement": "DNA synthesis (BrdU)", "setting": "COLO-320DM cells; 10 μmol/L", "result": "marginally inhibited"},
      {"measurement": "DNA synthesis (BrdU)", "setting": "COLO-320DM cells; concentrations up to 3 μmol/L", "result": "no effects"},
      {"measurement": "DNA synthesis (BrdU)", "setting": "RKO cells", "result": "resistant"},
      {"measurement": "DNA synthesis (BrdU) relative to basal level", "setting": "RKO cells; 10 μmol/L", "result": "half"},
      {"measurement": "Immunofluorescence intensity of active β-catenin", "setting": "[2]", "result": 106, "unit": "%"},
      {"measurement": "Tankyrase, Axin1/2 and β-catenin protein levels (western blot)", "setting": "[3]", "result": "did not affect"},
      {"measurement": "TCF/LEF reporter activity", "setting": "[4]", "result": "no effect"},
      {"measurement": "TCF/LEF luciferase activity", "setting": "[5]", "result": "only marginally inhibited"}
    ]}
  ]
}
